Source: paper PMC6217806 (European journal of medicinal chemistry, 2018)

What was measured:
Assay type in all cases: cell-based
[1] = tested on: HIV-1 NL4-3 Nanoluc-sec; conditions: for SI, selectivity index, calculated as CC50/EC50: CC50 (MT4) / EC50 (HIV-1 in MT4)
[2] = CytoTox-Glo cytotoxicity assay in MT4 cells; conditions: human
[3] = tested on: T cell latent HIV-1 model JLat-A2; test: FACS analysis of GFP-expressing J-Lat; conditions: JLat-A2, 10 and 50 nM, 72 h
Summary of the method: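 J-Lat (A2) latently infected cells at 1×10⁶ cells/well, incubated with test compounds at various concentrations, 37 °C, 72 h. GFP-expressing cells scored by flow cytometry.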

[4] = Cytotoxicity against U937 cell; conditions: human, U937 cells
Summary of the method: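 Cells cultured 3 days with test compound over a concentration range. Viability read by CytoTox-Glo cytotoxicity assay per manufacturer's protocol, same method as for MT4 cells. CC50 taken as the concentration giving 50% reduction in cell viability.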

Structure (SMILES)	SI, selectivity index, calculated as CC50/EC50 [1]	further results
CC1=C[C@@H]2C(=O)[C@]3(C=C(C)[C@H](O)[C@@]3(O)[C@@H]1OC(=O)c1ccccc1)[C@H](C)C[C@@H]1[C@H]2C1(C)C [Compound 1, 5-O-benzoyl-20-deoxyingenol]	>216	
CC1=C[C@@H]2C(=O)[C@]3(C=C(C)[C@H](OC(=O)c4ccccc4)[C@@]3(O)[C@@H]1O)[C@H](C)C[C@@H]1[C@H]2C1(C)C [Compound 2, 3-O-benzoyl-20-deoxyingenol]	>302	
CC(=O)O[C@H]1C(C)=C[C@]23C(=O)[C@@H](C=C(C)[C@@H](OC(=O)c4ccccc4)[C@]12O)[C@H]1[C@@H](C[C@H]3C)C1(C)C [Compound 3, kansuiphorin C]	>23	
CC(=O)OCC1=C[C@@H]2C(=O)[C@]3(C=C(C)[C@H](O)[C@@]3(O)[C@@H]1O)[C@H](C)C[C@@H]1[C@H]2C1(C)C [Compound 4, ingenol monoacetate]	>10	
CCCCCCCCCCCC(=O)O[C@@]12C[C@@H](C)[C@]34C=C(C)[C@H](OC(=O)C(C)C(C)C)[C@@]3(O)[C@H](O)C(CO)=C[C@H](C4=O)[C@@H]1C2(C)C (some centres unmarked) [Compound 5, 3-O-(2,3-dimethylbutanoyl)-13-O-dodecanoylingenol]	>7500	
C=C1[C@H](OC(=O)c2ccccc2)[C@H]2[C@@H](OC(C)=O)[C@](C)(O)[C@H](OC(C)=O)[C@]2(O)C(=O)[C@@H](C)[C@H]2O[C@@H]2C(C)(C)C(=O)[C@H](O)[C@H]1OC(=O)c1ccccc1 [Compound 7, kansuinin C]		anti-HIV activity ([1]; jatrophane diterpenoids isolated from E3-fraction): no anti-HIV activity
CCCCCCCCCCCC(=O)O[C@@]12C[C@@H](C)[C@]34C=C(C)[C@H](O)[C@@]3(O)[C@H](O)C(CO)=C[C@H](C4=O)[C@@H]1C2(C)C [Compound 11, 13-oxyingenol-13-dodecanoate]	>273	
COc1ccc(C(=O)O[C@H]2C(C)=C[C@]34C(=O)[C@@H](C=C(C)[C@@H](O)[C@]23O)[C@H]2[C@@H](C[C@H]4C)C2(C)C)cc1 [Compound 12a, 3-(p-Methoxybenzoyl)-20-deoxyingenol]	>64	
COc1ccc(C(=O)O[C@@H]2C(C)=C[C@@H]3C(=O)[C@]4(C=C(C)[C@H](O)[C@@]24O)[C@H](C)C[C@@H]2[C@H]3C2(C)C)cc1 [Compound 12b, 5-(p-methoxybenzoyl)-20-deoxyingenol]	>20	
CC1=C[C@@H]2C(=O)[C@]3(C=C(C)[C@H](OC(=O)/C=C/c4ccccc4)[C@@]3(O)[C@@H]1O)[C@H](C)C[C@@H]1[C@H]2C1(C)C [Compound 13a, 3-(trans-Cinnamoyl)-20-deoxyingenol]	>45	
CC1=C[C@@H]2C(=O)[C@]3(C=C(C)[C@H](O)[C@@]3(O)[C@@H]1OC(=O)/C=C/c1ccccc1)[C@H](C)C[C@@H]1[C@H]2C1(C)C [Compound 13b, 5-(trans-cinnamoyl)-20-deoxyingenol]	>22	
CC1=C[C@@H]2C(=O)[C@]3(C=C(C)[C@H](OC(=O)c4ccc5ccccc5c4)[C@@]3(O)[C@@H]1O)[C@H](C)C[C@@H]1[C@H]2C1(C)C [Compound 14a, 3-(2-Naphthoyl)-20-deoxyingenol]	>543	
C/C=C/C(=O)O[C@H]1C(C)=C[C@]23C(=O)[C@@H](C=C(C)[C@@H](O)[C@]12O)[C@H]1[C@@H](C[C@H]3C)C1(C)C [Compound 15a, 3-Crotonoyl-20-deoxyingenol]	>17	
C/C=C/C(=O)O[C@@H]1C(C)=C[C@@H]2C(=O)[C@]3(C=C(C)[C@H](O)[C@@]13O)[C@H](C)C[C@@H]1[C@H]2C1(C)C [Compound 15b, 5-crotonoyl-20-deoxyingenol]	>16	
C/C=C(\C)C(=O)O[C@H]1C(C)=C[C@]23C(=O)[C@@H](C=C(C)[C@@H](O)[C@]12O)[C@H]1[C@@H](C[C@H]3C)C1(C)C [Compound 16, 3-Tigloyl-20-deoxyingenol]	>46	CC50 at 3 days [2]: > 9.7 µM
C/C=C(/C)C(=O)O[C@H]1C(C)=C[C@]23C(=O)[C@@H](C=C(C)[C@@H](O)[C@]12O)[C@H]1[C@@H](C[C@H]3C)C1(C)C [Compound 17, 3-angeloyl-20-deoxyingenol]	>22.8	
CCCCCCCC(=O)O[C@H]1C(C)=C[C@]23C(=O)[C@@H](C=C(C)[C@@H](O)[C@]12O)[C@H]1[C@@H](C[C@H]3C)C1(C)C [Compound 18, 3-Octanoyl-20-deoxyingenol]	>59.9	
C/C=C(/C)C(=O)O[C@H]1C(C)=C[C@]23C(=O)[C@@H](C=C(CO)[C@@H](O)[C@]12O)[C@H]1[C@@H](C[C@H]3C)C1(C)C [Compound 22, 3-Angeloylingenol]	>2067	activation of green fluorescent protein (GFP) expression [3]: comparable potency
CC1=C[C@]23C(=O)[C@@H](C=C(CO)[C@@H](O)[C@]2(O)[C@H]1OC(=O)c1ccc2ccccc2c1)[C@H]1[C@@H](C[C@H]3C)C1(C)C [Compound 23, 3-(2-Naphthoyl)ingenol]	>6153	activation of green fluorescent protein (GFP) expression [3]: comparable potency; CC50 at 3 days [4]: > 2 µM
